Measurements reported in PMC4076036 (Journal of Natural Products, 2014).

Columns and labels:
melan-a melanocytes [1] = assay: Confocal immunofluorescence microscopy of tyrosinase localization; type: cell-based, mouse
melan-a tyrosinase = molecular target: T1, melan-a tyrosinase (Mus musculus, UniProt P11344); type: biochemical; settings: for type of tyrosinase inhibition: Lineweaver–Burk plot, L-DOPA
T1 sequence (P11344 19-533): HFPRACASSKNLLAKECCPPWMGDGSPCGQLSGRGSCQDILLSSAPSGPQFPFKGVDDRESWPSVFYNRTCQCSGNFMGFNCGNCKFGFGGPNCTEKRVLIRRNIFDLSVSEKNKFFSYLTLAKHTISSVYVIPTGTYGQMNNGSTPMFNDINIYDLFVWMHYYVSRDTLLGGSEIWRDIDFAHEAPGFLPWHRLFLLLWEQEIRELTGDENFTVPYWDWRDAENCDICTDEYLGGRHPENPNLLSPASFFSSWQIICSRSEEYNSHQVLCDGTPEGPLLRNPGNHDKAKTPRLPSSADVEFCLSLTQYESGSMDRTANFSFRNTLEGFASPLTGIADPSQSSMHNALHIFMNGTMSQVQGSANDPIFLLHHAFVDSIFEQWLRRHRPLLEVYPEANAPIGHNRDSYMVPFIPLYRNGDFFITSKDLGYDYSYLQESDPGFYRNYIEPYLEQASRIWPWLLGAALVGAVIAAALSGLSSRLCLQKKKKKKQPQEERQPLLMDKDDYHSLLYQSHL

MITF, tyrosinase, TRP-1 = type: cell-based, mouse; settings: 1 day, forskolin-supplemented medium
In short: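 Melan-a cells were co-treated with 1 μM forskolin, with or without the test compound, for 1 day. Proteins were extracted in PhosphoSafe buffer, run on 10% SDS-PAGE, semidry-transferred to PVDF and blocked in 3% BSA. Blots were probed for tyrosinase, TRP-1, TRP-2, MITF and β-actin, then HRP secondary antibodies (1 h, room temperature). Detection was by ECL, with stripping before reprobing.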

tyrosinase [2] = molecular target: T2, tyrosinase (Mus musculus, UniProt P11344); assay: Tyrosinase activity in treated melan-a cells; type: cell-based; settings: 60 μM, 3 days, 20 nM TPA; TPA alone 100%
T2 sequence (P11344 19-533): T1 sequence (P11344 19-533)

melan-a melanocytes [3] = assay: Sulforhodamine B cytotoxicity assay; type: cell-based, mouse; settings: 3 days, with or without forskolin
In short: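 Melan-a cells in RPMI-1640 with 5% FBS and antibiotics were seeded at 20 000 cells/0.1 mL/well. They were exposed to the test compound for 72 h in medium with 20 nM TPA, 1 μM forskolin, or vehicle alone. Viability was read by the sulforhodamine B colorimetric assay. Values are mean ± SD of triplicate experiments.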

tyrosinase [4] = assay: Glycosylation analysis of tyrosinase; type: cell-based, mouse; settings: forskolin-supplemented medium, Endo H digestion
tyrosinase/TRP-1 complex = assay: Co-immunoprecipitation with antibody against TRP-1; type: cell-based, mouse; settings: 3 days, forskolin-supplemented medium

| Compound | colocalization of calnexin and tyrosinase (melan-a melanocytes [1]; 85 μM, 1 day, positive control) | Vmax (melan-a tyrosinase) | type of tyrosinase inhibition (melan-a tyrosinase) | TRP-1 expression (MITF, tyrosinase, TRP-1) | expression of MITF (MITF, tyrosinase, TRP-1) | expression of tyrosinase (MITF, tyrosinase, TRP-1) | tyrosinase localization (calnexin/ER, Lamp-1/lysosome) (melan-a melanocytes [1]; 60 μM, 3 days) | tyrosinase activity (tyrosinase [2]) | reversibility of binding to tyrosinase (melan-a tyrosinase; tyrosinase mixed with compound 24 h prior to kinetic analysis) | cytotoxic effect (melan-a melanocytes [3]) | immature Endo H-sensitive form of tyrosinase (tyrosinase [4]) | tyrosinase co-immunoprecipitated with TRP-1 (tyrosinase/TRP-1 complex) | colocalization of tyrosinase and Lamp-1 (melan-a melanocytes [1]; 15 μM, 4 days) |
| --- | --- | --- | --- | --- | --- | --- | --- | --- | --- | --- | --- | --- | --- |
| Oc1ccc(/C=C/c2cc(O)cc(O)c2)cc1 [resveratrol, reference compound] | clearly colocalize to the ER | 2.5 × 10^–4 ΔA490/s | noncompetitive |  |  |  |  |  |  |  |  |  |  |
| OC[C@H]1O[C@@H](Oc2c(O)cc(O)cc2/C=C/c2ccc(O)cc2)[C@H](O)[C@@H](O)[C@@H]1O [Compound 1, 2,3,5,4′-Tetrahydroxystilbene-2-O-β-D-glucopyranoside] |  |  | noncompetitive | not prominent | suppressed | suppressed | no aberrant tyrosinase is trapped in the ER and lysosome | 65% | likely reversible | did not exert any cytotoxic effect | No immature Endo H-sensitive form of tyrosinase was present | reduction of immunoprecipitated tyrosinase |  |
| CC(=O)[C@H]1CC[C@H]2[C@@H]3CCC4=CC(=O)CC[C@]4(C)[C@H]3CC[C@]12C [progesterone] |  |  |  |  |  |  |  |  |  |  |  |  | Colocalization of both tyrosinase and Lamp-1 were also observed |
